Measurements: ChEMBL document CHEMBL1151846, “Cytotoxic constituents of chinese propolis” (J Nat Prod, 2009)

System: HeLa
Assay: Cytotoxicity against human HeLa cells by MTT assay
Format: functional, cell-based
In short: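 HeLa human cervical cancer cells were tested by MTT viability assay, following a previously published protocol. Doxorubicin was run as the reference cytotoxic control. Values are reported as IC50 in µM.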

In the case of `O=C1C[C@@H](c2ccccc2)Oc2cc(O)cc(O)c21` [PINOCEMBRIN], the IC50 is reported as at least 10 µM.

`COc1cc(O)c2c(=O)c(O)c(-c3ccc(O)c(O)c3)oc2c1` [RHAMNETIN] gave an IC50 of 7.8 µM.

`COc1ccc(/C=C/C(=O)O)cc1O` [ISOFERULIC ACID] showed an IC50 of at least 10 µM.

For `O=c1cc(-c2ccc(O)cc2)oc2cc(O)cc(O)c12` [APIGENIN], the IC50 was at least 10 µM.

For `COc1cc(O)c(C(=O)/C=C/c2ccccc2)c2c1C[C@@H](O)[C@H](c1cc(O)cc(O)c1)O2`, the IC50 was 7.1 µM.

Work on `O=c1c(O)c(-c2ccccc2)oc2cc(O)cc(O)c12` [GALANGIN] yielded an IC50 of at least 10 µM.

`COc1cc(O)cc2c1C(=O)C(O)C(c1ccccc1)O2` (configuration not stated) showed an IC50 of at least 10 µM.

Work on `COc1cc(C2Oc3c(c(OC)cc(O)c3C(=O)/C=C/c3ccccc3)CC2O)ccc1O` (configuration not stated) yielded an IC50 of 6.4 µM.

`O=c1c(O)c(-c2ccc(O)c(O)c2)oc2cc(O)cc(O)c12` [QUERCETIN] gave an IC50 of at least 10 µM.

In the case of `COc1cc(-c2oc3cc(O)cc(O)c3c(=O)c2O)ccc1O` [ISORHAMNETIN], the IC50 is reported as at least 10 µM.

Work on `O=c1cc(-c2ccccc2)oc2cc(O)cc(O)c12` [CHRYSIN] yielded an IC50 of at least 10 µM.

`COc1cc(O)c(C(=O)/C=C/c2ccccc2)c2c1C[C@H](O)[C@@H](c1cc(O)cc(O)c1)O2` was tested, and the IC50 was 7.3 µM.
